Experiments:
[1] = system: Rattus norvegicus; test: In vivo potency to block hypolocomotion response to m-CPP in rat after oral administration; type: functional; details: read-out: ID50 (the source's name)
[2] = target: T1, 5-hydroxytryptamine receptor 1A (Rattus norvegicus, UniProt P19327); test: Binding affinity against rat 5-hydroxytryptamine 1A receptor
T1 sequence (P19327 whole entry): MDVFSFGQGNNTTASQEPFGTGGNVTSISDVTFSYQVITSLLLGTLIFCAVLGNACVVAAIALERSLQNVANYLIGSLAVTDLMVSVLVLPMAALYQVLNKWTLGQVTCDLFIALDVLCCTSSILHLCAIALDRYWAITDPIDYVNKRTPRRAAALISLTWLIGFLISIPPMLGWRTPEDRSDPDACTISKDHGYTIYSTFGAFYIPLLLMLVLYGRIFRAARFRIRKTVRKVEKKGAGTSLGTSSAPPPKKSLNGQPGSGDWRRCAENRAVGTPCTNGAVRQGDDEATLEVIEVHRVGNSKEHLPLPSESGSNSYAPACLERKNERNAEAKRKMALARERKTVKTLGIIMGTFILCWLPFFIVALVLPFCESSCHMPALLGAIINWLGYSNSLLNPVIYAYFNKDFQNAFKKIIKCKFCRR

[3] = target: 5-hydroxytryptamine receptor 2A (Homo sapiens, UniProt P28223); test: Binding affinity against human 5-hydroxytryptamine 2A receptor expressed in 293 cells using [3H]ketanserin; type: cell-based, HEK293
Chain of 5-hydroxytryptamine receptor 2A (P28223 whole entry): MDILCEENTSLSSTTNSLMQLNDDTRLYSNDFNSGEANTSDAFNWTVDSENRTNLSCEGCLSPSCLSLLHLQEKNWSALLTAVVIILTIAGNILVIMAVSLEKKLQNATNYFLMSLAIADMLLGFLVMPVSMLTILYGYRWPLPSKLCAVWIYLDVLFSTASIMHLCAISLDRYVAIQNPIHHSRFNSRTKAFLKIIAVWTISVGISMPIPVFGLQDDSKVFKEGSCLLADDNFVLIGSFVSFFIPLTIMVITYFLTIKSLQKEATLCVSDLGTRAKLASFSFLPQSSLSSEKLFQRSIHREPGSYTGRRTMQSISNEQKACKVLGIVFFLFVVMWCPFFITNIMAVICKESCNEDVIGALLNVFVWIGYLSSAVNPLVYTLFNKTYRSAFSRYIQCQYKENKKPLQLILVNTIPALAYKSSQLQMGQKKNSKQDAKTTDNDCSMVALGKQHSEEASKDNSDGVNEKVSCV
Outline: (§1)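 Radioligand binding at cloned human receptors expressed in 293 cells: [³H]ketanserin for 5-HT2A, [³H]mesulergine for 5-HT2C. Values are means ± SEM of n ≥ 3 determinations.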

[4] = target: D(2) dopamine receptor (Homo sapiens, UniProt P14416); test: Binding affinity against human Dopamine receptor D2 expressed in CHO cells using [125I]iodosulpiride; type: cell-based
Chain of D(2) dopamine receptor (P14416 whole entry): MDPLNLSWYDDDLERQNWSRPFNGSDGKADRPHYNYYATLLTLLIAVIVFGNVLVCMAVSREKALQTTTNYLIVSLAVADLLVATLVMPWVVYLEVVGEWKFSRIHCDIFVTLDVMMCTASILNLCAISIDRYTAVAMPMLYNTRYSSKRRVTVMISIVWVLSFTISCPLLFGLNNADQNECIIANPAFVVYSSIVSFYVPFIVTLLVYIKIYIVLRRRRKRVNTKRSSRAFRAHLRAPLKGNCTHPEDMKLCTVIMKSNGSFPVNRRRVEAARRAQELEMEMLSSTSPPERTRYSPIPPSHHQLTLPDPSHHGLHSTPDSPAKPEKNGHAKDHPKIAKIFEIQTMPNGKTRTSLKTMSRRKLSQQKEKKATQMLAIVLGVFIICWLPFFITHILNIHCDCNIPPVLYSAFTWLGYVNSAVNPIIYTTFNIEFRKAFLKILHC

[5] = target: 5-hydroxytryptamine receptor 1D (Cavia porcellus, UniProt Q60484); test: Binding affinity against guinea pig 5-hydroxytryptamine 1D receptor
Chain of 5-hydroxytryptamine receptor 1D (Q60484 whole entry): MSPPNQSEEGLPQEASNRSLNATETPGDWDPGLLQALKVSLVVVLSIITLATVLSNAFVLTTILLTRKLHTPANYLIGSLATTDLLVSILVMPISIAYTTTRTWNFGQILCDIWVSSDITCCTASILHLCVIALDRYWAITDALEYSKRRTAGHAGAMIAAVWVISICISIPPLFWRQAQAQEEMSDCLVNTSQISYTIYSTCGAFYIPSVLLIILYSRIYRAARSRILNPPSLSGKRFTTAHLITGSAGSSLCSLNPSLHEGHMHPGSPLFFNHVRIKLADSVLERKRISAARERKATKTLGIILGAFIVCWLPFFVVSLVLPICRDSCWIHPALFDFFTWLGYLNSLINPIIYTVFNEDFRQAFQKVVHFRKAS

[6] = target: T2, Adrenergic receptor alpha-1 (Rattus norvegicus, UniProt P15823+P23944+P43140); test: Binding affinity against rat Alpha-1 adrenergic receptor; type: protein assay
T2 sequence (P15823 whole entry): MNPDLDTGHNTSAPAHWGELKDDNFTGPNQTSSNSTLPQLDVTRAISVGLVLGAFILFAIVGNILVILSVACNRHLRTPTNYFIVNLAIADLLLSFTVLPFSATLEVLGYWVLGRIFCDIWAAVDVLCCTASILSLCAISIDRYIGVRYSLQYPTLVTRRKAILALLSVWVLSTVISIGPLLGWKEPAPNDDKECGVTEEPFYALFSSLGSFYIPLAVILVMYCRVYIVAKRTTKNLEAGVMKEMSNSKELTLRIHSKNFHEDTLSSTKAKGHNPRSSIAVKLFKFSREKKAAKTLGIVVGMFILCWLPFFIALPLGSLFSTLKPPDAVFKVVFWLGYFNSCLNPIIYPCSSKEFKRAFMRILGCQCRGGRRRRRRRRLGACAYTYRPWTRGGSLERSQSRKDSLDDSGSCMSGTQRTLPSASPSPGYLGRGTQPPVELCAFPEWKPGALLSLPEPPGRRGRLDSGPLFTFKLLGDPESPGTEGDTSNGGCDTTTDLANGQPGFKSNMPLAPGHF
T2 sequence (P23944 whole entry): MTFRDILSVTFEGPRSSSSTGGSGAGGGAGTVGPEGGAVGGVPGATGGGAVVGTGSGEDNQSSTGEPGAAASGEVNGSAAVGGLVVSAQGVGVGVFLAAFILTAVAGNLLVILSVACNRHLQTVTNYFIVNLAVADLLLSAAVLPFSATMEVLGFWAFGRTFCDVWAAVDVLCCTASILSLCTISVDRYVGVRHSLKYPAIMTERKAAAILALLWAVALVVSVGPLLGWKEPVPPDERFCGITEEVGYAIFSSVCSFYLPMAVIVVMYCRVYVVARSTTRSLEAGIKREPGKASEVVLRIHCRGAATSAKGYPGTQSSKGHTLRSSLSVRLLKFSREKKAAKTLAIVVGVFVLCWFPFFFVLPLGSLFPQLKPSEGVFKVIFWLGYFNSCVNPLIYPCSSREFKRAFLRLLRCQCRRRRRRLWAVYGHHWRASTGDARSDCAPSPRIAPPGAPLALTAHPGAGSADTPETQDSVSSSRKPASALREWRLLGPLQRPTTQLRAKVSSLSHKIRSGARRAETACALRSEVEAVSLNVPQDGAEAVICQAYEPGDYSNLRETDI
T2 sequence (P43140 whole entry): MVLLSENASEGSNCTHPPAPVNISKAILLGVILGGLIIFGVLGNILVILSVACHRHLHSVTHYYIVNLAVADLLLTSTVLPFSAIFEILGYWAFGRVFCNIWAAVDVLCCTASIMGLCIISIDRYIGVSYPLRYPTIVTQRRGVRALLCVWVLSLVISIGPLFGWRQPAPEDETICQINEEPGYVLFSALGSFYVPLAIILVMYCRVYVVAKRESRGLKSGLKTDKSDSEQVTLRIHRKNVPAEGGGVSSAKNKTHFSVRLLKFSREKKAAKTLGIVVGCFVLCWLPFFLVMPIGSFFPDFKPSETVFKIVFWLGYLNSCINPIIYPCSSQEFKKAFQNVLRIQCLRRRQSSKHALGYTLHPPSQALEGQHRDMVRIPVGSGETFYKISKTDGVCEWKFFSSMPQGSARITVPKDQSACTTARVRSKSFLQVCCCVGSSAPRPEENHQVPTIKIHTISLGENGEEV

[7] = target: T3, Serotonin 3 (5-HT3) receptor (Rattus norvegicus, UniProt P35563+Q9JJ16); test: Binding affinity against rat 5-hydroxytryptamine 3 receptor; type: protein-complex assay
T3 sequence (P35563 whole entry): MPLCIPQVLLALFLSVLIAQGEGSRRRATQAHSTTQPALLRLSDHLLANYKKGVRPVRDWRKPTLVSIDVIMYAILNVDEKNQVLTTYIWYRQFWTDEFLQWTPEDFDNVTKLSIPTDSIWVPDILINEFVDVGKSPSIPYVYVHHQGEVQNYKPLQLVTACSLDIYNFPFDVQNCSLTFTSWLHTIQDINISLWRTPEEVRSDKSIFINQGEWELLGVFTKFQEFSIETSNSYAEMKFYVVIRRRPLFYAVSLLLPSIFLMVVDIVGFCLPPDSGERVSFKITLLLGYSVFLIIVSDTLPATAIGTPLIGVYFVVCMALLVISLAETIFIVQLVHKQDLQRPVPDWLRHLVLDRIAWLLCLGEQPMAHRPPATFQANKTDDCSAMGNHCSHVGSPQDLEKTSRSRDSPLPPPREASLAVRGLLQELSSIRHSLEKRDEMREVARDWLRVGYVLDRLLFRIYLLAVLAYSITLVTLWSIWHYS
T3 sequence (Q9JJ16 whole entry): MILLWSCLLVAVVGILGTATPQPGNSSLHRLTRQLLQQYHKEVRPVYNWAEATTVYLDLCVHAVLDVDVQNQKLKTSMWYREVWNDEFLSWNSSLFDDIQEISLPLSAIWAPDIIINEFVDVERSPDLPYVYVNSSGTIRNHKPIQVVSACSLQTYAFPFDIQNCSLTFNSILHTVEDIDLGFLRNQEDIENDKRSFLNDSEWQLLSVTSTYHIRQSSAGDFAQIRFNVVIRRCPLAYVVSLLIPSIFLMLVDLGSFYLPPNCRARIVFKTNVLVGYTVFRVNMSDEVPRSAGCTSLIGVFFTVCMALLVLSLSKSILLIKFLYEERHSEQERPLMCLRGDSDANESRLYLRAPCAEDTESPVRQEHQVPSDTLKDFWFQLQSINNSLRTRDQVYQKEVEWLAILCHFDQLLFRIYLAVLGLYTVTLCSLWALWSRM

[8] = target: T4, Adenosine receptor A1 (Rattus norvegicus, UniProt P25099); test: Binding affinity against rat Adenosine A1 receptor
T4 sequence (P25099 whole entry): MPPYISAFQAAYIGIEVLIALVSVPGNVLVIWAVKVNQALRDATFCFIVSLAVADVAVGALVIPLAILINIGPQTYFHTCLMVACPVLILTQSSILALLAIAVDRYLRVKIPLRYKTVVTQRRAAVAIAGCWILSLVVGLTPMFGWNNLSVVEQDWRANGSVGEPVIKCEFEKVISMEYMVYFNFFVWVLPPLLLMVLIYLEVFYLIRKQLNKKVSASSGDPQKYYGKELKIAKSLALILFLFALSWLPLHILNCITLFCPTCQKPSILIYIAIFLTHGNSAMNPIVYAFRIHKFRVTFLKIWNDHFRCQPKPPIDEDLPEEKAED

[9] = target: D(3) dopamine receptor (Homo sapiens, UniProt P35462); test: Binding affinity human Dopamine receptor D3 expressed in CHO cells using [125I]iodosulpiride; type: cell-based
Chain of D(3) dopamine receptor (P35462 whole entry): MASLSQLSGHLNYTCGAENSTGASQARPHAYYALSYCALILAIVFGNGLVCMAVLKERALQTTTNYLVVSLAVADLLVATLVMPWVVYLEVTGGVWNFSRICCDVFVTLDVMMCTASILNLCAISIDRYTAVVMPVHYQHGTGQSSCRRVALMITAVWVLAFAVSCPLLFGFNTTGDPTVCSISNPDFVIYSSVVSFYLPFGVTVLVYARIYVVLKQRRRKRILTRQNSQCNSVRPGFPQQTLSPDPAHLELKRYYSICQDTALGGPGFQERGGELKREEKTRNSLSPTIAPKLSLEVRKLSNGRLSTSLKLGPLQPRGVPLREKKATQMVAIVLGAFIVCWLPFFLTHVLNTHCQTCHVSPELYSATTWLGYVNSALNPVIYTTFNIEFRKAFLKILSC

[10] = target: Histamine H1 receptor (Cavia porcellus, UniProt P31389); test: Binding affinity against guinea pig H1 receptor
Chain of Histamine H1 receptor (P31389 whole entry): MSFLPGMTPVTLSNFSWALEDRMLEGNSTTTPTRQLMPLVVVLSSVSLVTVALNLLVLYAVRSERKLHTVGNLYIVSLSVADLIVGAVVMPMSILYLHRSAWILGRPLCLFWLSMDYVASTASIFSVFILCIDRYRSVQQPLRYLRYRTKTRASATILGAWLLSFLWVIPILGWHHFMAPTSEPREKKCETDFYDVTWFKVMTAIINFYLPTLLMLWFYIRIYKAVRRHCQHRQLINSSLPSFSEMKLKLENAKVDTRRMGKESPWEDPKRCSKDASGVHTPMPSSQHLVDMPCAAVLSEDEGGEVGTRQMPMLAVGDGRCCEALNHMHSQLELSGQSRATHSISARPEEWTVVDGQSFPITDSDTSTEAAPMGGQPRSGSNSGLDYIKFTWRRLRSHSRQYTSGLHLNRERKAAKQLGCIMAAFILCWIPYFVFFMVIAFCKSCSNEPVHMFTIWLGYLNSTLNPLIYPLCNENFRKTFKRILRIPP

[11] = target: 5-hydroxytryptamine receptor 1E (Homo sapiens, UniProt P28566); test: Binding affinity against human 5-hydroxytryptamine 1E receptor expressed in CHO cells; type: cell-based
Chain of 5-hydroxytryptamine receptor 1E (P28566 whole entry): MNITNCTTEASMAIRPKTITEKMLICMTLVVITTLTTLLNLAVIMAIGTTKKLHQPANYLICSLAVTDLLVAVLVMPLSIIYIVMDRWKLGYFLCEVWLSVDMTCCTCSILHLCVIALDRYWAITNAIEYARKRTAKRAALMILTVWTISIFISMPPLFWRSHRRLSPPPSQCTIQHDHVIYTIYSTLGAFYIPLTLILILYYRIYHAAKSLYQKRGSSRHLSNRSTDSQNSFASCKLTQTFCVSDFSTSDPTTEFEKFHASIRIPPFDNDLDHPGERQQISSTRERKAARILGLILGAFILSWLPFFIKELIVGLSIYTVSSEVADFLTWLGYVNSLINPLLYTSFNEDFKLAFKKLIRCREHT
Outline: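 Displacement binding at cloned human 5-HT1E receptors expressed in CHO cells, using [³H]-5-HT as radioligand.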

[12] = target: 5-hydroxytryptamine receptor 4 (Rattus norvegicus, UniProt Q62758); test: Binding affinity against rat 5-hydroxytryptamine 4 receptor
Chain of 5-hydroxytryptamine receptor 4 (Q62758 whole entry): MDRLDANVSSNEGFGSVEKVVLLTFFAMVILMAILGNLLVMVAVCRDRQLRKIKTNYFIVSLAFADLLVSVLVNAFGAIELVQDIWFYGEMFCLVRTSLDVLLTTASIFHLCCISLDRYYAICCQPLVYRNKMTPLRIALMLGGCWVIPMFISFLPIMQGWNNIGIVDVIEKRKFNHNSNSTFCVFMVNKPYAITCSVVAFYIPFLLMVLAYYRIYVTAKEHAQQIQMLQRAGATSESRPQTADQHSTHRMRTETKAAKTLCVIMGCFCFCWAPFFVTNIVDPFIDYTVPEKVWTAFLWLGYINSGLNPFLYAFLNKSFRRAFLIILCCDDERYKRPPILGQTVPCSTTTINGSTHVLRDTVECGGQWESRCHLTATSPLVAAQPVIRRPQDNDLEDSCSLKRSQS

[13] = target: 5-hydroxytryptamine receptor 2B (Rattus norvegicus, UniProt P30994); test: Inhibitory potency against rat stomach fundus 5-hydroxytryptamine 2B receptor; type: tissue-based; details: read-out: pA2 (converted)
Chain of 5-hydroxytryptamine receptor 2B (P30994 whole entry): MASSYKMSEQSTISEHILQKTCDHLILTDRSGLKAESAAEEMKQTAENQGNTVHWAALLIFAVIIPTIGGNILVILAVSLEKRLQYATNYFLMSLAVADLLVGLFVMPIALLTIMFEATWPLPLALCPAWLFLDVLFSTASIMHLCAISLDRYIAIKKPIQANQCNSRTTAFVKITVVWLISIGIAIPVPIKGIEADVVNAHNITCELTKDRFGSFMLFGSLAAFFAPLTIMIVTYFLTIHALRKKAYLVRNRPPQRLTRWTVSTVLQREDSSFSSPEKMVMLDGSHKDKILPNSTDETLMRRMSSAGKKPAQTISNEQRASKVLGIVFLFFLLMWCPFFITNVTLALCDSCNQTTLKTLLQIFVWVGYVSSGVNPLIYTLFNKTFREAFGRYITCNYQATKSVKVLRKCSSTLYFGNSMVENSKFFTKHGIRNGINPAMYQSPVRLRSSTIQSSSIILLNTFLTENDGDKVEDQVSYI
Outline: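 Functional antagonism in isolated rat stomach fundus, with contraction evoked by 5-HT as the agonist. Values are means ± SEM of n ≥ 3 determinations.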

[14] = target: T5, 5-hydroxytryptamine receptor 2C (Homo sapiens, UniProt P28335); test: (§2) Binding affinity against human 5-hydroxytryptamine 2C receptor expressed in 293 cells using [3H]mesulergine; type: cell-based, HEK293; outline: as §1
T5 sequence (P28335 whole entry): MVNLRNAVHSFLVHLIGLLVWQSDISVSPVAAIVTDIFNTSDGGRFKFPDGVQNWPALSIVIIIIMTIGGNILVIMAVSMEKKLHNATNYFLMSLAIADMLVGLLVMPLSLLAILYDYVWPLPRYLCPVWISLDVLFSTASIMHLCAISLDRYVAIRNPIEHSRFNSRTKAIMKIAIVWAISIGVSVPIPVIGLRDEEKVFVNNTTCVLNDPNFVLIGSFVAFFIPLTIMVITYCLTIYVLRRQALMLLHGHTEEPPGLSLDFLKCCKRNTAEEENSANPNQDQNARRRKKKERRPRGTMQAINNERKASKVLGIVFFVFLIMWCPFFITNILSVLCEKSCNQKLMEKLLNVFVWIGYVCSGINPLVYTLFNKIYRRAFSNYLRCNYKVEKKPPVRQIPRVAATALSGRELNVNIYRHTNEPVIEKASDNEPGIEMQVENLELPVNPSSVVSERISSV

[15] = target: T5, 5-hydroxytryptamine receptor 2C; test: as §2; type: cell-based, HEK293; remark: listed apart in the source
Outline: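 Radioligand binding to cloned human receptor in 293 cells with [3H]mesulergine; values are means ± SEM of at least 3 determinations.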

Ki [3]	Kb [13]	Ki [14]	Compound	ED50 [1]	also measured
1.62 µM	0.00331 µM	–	Cn1ccc2cc3c(cc21)CCN3C(=O)Nc1cccnc1	5.5 mg/kg	Ki [2]: > 10 µM; Ki [4]: > 10 µM; Ki [5]: > 1 µM; Log Ki [6]: > -5; Ki [7]: > 10 µM; Ki [8]: > 50.1 µM; Ki [9]: > 10 µM; Ki [10]: > 10 µM; Ki [11]: > 5.01 µM; Ki [12]: 5.01 µM
2.88 µM	0.0178 µM	0.0661 µM	Cn1ccc2c3c(ccc21)N(C(=O)Nc1cccnc1)CC3	–	–
–	0.0398 µM	–	Cl.Cn1ccc2cc(NC(=O)Nc3cccnc3)ccc21	19.2 mg/kg	Ki [15]: 0.138 µM
> 6.31 µM	0.0537 µM	4.07 µM	Cn1ccc2cc3c(cc21)CCCN3C(=O)Nc1cccnc1	–	–

Compound	Ki [3]	Kb [13]	Ki [14]	ED50 [1]	also measured
Cn1ccc2c3c(ccc21)N(C(=O)Nc1cccnc1)CCC3	> 6.31 µM	0.0603 µM	> 6.31 µM	–	–

Source: ChEMBL document CHEMBL1128425, “5-Methyl-1-(3-pyridylcarbamoyl)-1,2,3,5-tetrahydropyrrolo[2,3-f]indole: a novel 5-HT2C/5-HT2B receptor antagonist with improved affinity, selectivity, and oral activity” (J Med Chem, 1995)
